# Compounds with a hit are over-represented: about 2.9% of the library has one in this group of screens.
# Beta2AR agonist: human beta-2 adrenergic receptor agonism by FAP | hit rate 0.43% among 340,000 | Am2.2-beta2AR cells, FAP receptor internalization, flow cytometry | response, % (test concentration not listed) | AID 504454 | P07550;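 active = response above a set limit, near 3 SD of response in nonfluorescent compounds, cut at about 42% in these data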
# Target sequence (P07550 whole entry, looked up): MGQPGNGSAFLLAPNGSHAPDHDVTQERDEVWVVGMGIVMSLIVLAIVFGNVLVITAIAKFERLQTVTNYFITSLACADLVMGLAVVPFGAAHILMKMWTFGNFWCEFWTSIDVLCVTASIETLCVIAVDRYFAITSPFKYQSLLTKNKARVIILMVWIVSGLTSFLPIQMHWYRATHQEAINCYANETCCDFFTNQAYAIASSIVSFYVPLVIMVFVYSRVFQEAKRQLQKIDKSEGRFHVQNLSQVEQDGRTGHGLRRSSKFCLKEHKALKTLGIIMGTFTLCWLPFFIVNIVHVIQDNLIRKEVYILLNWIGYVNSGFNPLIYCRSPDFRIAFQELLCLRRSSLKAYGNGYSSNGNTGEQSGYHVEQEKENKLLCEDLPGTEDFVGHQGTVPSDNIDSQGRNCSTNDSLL
# Dynein cargo inh: dynein cargo transport inhibition | hit rate 0.47% among 220,000 | 3617.4 mouse cells, GR-EGFP nuclear translocation imaging; test concentration mostly 20 µM; stimulated with dexamethasone, 1 µM; stronger effect = lower value | z-score, hits read low;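 active = plate z-score of nuclear minus cytoplasmic receptor signal below a set negative limit, without overly bright fluorescence or cell loss, cut at about -3.5 in these data, passing the limit was not always enough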;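 also: z-score of nuclear minus cytoplasmic ring GR-EGFP intensity difference per well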
#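 Buffer or medium: tet-free medium with charcoal-stripped serum / Also added: dexamethasone agonist, 1.0 µM final, for 30 min / Timing: induction 48 h, compound 1 h, agonist 30 min / Measured by: high-content fluorescence imaging after fixation / Read-out: nuclear-to-cytoplasmic GR-EGFP distribution per well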
# MEKK2 WT-MEK5: raises or lowers MEK5 binding to wildtype human MEKK2 PB1 domain. Q9Y2U5. binding response (% of control), % at 10 µM. hit rate 1.1% among 290,000. AID 1531. bead flow cytometry, Alexa488-MEK5 binding to MEKK2 WT; actives lie on both sides; in the data active = binding response below about 67% or above about 130%
# MEKK3 PB1 HTS: raises or lowers MEK5 binding to the human MEKK3 PB1 domain | hit rate 1.4% among 290,000 | AID 1529 | binding response (% of control), % at 10 µM | bead-based flow cytometry, Alexa488-MEK5 binding to MEKK3; actives lie on both sides; 0 = blocked by unlabeled MEK5, 100 = vehicle;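 active = binding response more than 3 SD above or below the average of its plate-row segment, actives on both sides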;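 also: Alexa488 bead fluorescence after subtracting the streptavidin-only scavenger bead signal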
# ATG4B inhibitor: inhibitors of human ATG4B cysteine protease. ATG4B cleavage of LC3-PLA2, NBD-HPC fluorescence, 1 h. inhibition, % at 8.33 µM. hit rate 0.51% among 340,000. AID 504462; in the data active = inhibition above about 40%
# MEKK2 mut-MEK5: signal of MEK5 binding to mutant human MEKK2 PB1 domain; bead flow cytometry, Alexa488-MEK5 binding to MEKK2 mutant; percent response, % at 10 µM; hit rate 0.35% among 290,000; AID 1530; in the data active = percent response above about 24%, passing the limit was not always enough
# MEKK2wt confirm: raises or lowers MEK5 binding to wildtype human MEKK2, retest; AID 1892; binding response (% of control), % at 10 µM; shares compounds with MEKK3 PB1 HTS; bead flow cytometry, Alexa488-MEK5 binding to MEKK2 WT; actives lie on both sides; hit rate 2.4% among 5,900; in the data active = binding response below about 16% or above about 210%; inactive = in between
# MEKK2mut-MEK5: signal of MEK5 binding to mutant human MEKK2, retest; shares compounds with MEKK3 PB1 HTS; bead flow cytometry, Alexa488-MEK5 binding to MEKK2 mutant; percent response, % at 10 µM; hit rate 2% among 5,900; in the data active = percent response mostly above about 71%, no sharp cut-off; inactive = mostly below about 38%;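 also: higher means compound restores mutant binding toward wildtype level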
# MEKK3-MEK5 inh: confirmation of inhibitors of MEK5 binding to human MEKK3; shares compounds with MEKK3 PB1 HTS; bead flow cytometry, Alexa488-MEK5 binding to MEKK3; stronger effect = lower value; binding response (% of control), % at 10 µM; hit rate 1.8% among 5,900; AID 1894;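 active = binding response below 72% of control, or above a set upper limit, though filed actives all read lower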;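 also: 100% = DMSO only wells and 0% = binding blocked by excess unlabeled MEK5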
# * marks the source's active call; other numbers are inactive results; / = no result given; [ ] = remark or other dose.
SMILES,Beta2AR agonist,Dynein cargo inh,MEKK2 WT-MEK5,MEKK3 PB1 HTS,ATG4B inhibitor,MEKK2 mut-MEK5,MEKK2wt confirm,MEKK2mut-MEK5,MEKK3-MEK5 inh
C(#Cc1ccccc1)C[N+]1(CC#Cc2cccc3ccccc23)CCOCC1,-9,1.2,154*,103,5,1,145,24,104
CC(C)c1[nH]c(=O)c(C#N)c2c1CSC(C)(C)C2,-1,1.3,3.0*[inhibitor],3.0*[inhibitor],1,-14,100,-4,98
CCOC(=O)c1cccc(P(C)(C)=O)c1,0,-0.59,100,93,2,0,/,/,/
O=[N+]([O-])c1c(NCCCO)cc(N2CCCCCC2)c2nonc12,9,/,104,104,-1,5,/,/,/
CCN1CCN(S(=O)(=O)c2cc(OC)c(Cl)cc2OC)CC1,6,-0.07,100,100,-1,5,/,/,/
O=C(/C=C/c1cccs1)Nc1nncs1,22,2.4,103,99,2,1,/,/,/
O=C(CCOc1ccccc1)Nc1cccc(S(=O)(=O)Nc2ccccc2Cl)c1,-8,-0.0028,99,151*,5,-2,103,-3,101
COc1ccc(N2CCN(CCCNC(=O)c3ccc(CS(=O)(=O)c4ccc(OC)cc4)o3)CC2)cc1,-1,/,109,98,-6,-1,/,/,/
O=C(Cc1c[nH]c2ccccc12)NCc1cccs1,-3,-0.56,108,136*,-10,0,95,-13,96
Cc1ccc(NS(=O)(=O)c2cccc(C(=O)N/N=C/c3c(C)nn(-c4ccccc4)c3N3CCCC3)c2)c(C)c1,16,0.19,100,91,16,0,/,/,/
Cc1noc(C)c1COc1ccc(C(=O)OCC(=O)Nc2cccc(S(=O)(=O)N3CCOCC3)c2)cc1,4,1.6,100,103,-13,-1,/,/,/
NS(=O)(=O)c1ccc(NC(=O)Cc2c(F)cccc2Cl)cc1,8,-0.46,97,105,4,1,/,/,/
Cc1cc2oc(=O)cc(CN3CCCc4ccccc43)c2cc1C,-48,-0.67,/,105,2,228*,92,-13,100
CCOC(=O)C1=C(CC)Nc2ccccc2N=C1NC(=O)Nc1ccc(Cl)c(Cl)c1,12,1.2,145*,97,62*,20,148,-7,98
O=C(O)/C=C/c1coc2ccc(F)cc2c1=O,-4,0.03,99,72*[inhibitor],7,0,106,12,106
CC(=O)c1cccc(NC(=O)CSc2nnnn2C2CCCC2)c1,-8,/,99,102,-5,-3,/,/,/
Cc1ccc(/C(N)=N/OC(=O)CCCc2ccccc2)cc1,3,/,96,99,1,-6,/,/,/
CO[C@H]1O[C@@H]2O[C@@]3(C)CC[C@H]4[C@H](C)CC[C@@H]([C@H]1C)[C@@]24OO3,/,/,105,103,/,3,/,/,/
COc1cccc2sc(N(CCCN(C)C)C(=O)COc3ccc(Cl)cc3)nc12,10,0.28,168*,105,-12,9,151,35,103
Cc1oc(-c2ccccc2F)nc1CS(=O)(=O)CC(=O)NCCCN1CCc2ccccc2C1,-2,0.52,149*,113,-9,21,132,11,105
Cc1cc(NC(=O)CSc2nnc(N)s2)c([N+](=O)[O-])cc1C,5,-1.2,77,65*[inhibitor],3,-4,97,-2,99
Clc1ccc(SCc2csc(N3CCOCC3)n2)cc1,8,-0.91,75,74*[inhibitor],2,-32,95,-4,97
O=[N+]([O-])c1c(Nc2ccccc2O)ccc2nonc12,-12,-0.58,105,103,2,2,/,/,/
Cc1ccc(-c2nc(NCCN3CCOCC3)c3ccccc3n2)cc1,-6,-0.91,88,72*[inhibitor],-14,-6,101,2,97
COCCNC(=S)N(CCc1c(C)[nH]c2ccc(Cl)cc12)Cc1cccnc1,8,/,124,107,10,24*,115,1,100
SMILES,Beta2AR agonist,Dynein cargo inh,MEKK2 WT-MEK5,MEKK3 PB1 HTS,ATG4B inhibitor,MEKK2 mut-MEK5,MEKK2wt confirm,MEKK2mut-MEK5,MEKK3-MEK5 inh
COc1ccccc1NC(=S)N1CCOCC1,-3,0.5,99,73*[inhibitor],0,0,100,1,104
O=c1[nH]c(=O)n(C2OC(CO)C(O)C2O)cc1N1CCOCC1 (stereo not drawn),-8,/,/,/,-5,/,/,/,/
COc1ccc(Br)cc1/C(C)=N/NC1=NCCN1,1,0.44,118,109,-3,22,/,/,/
CCOC(=O)N1CCN(S(=O)(=O)c2ccc(C(=O)N(CCCN(C)C)c3nc4ccc(Cl)cc4s3)cc2)CC1,32,/,153*,108,-18,30*,132,15,103
COc1ccc(/C=C/c2noc(-c3ccccc3O)n2)cc1,-2,-0.83,106,131*,33,0,94,0,98
CCOC(=O)/C=C/c1nc(C(=O)OCC)c(C)c(=O)[nH]1,15,0.097,98,75*[inhibitor],5,-4,97,-2,94
O=C(Cc1ccccc1[N+](=O)[O-])OCC(=O)c1ccccc1Br,-1,/,/,/,24,/,/,/,/
CC(C)NS(=O)(=O)c1ccc(NC(=O)C(C)Oc2ccc(C(=O)c3ccccc3)cc2)cc1 (stereo not drawn),0,-0.47,100,147*,-4,-1,97,-9,102
O=C(CNS(=O)(=O)c1cccs1)NCCc1ccc(Cl)cc1,-8,/,100,102,8,6,/,/,/
CC[C@]12c3[nH]c4ccccc4c3CCN1C(=O)C(CC(=O)NCc1cccc(C(F)(F)F)c1)C[C@@H]2C(=O)N1CCN(C(=O)c2ccco2)CC1 (stereo partly drawn),-4,/,/,/,-6,/,/,/,/
O=C(Cc1ccccc1)Nc1ccccc1N1CCCC1,-5,0.76,103,105,13,-3,/,/,/

# Assay outcomes as filed in PubChem BioAssay.
